The source of these data is ChEMBL document CHEMBL5257098, “Development and Characterization of Fluorescent Probes for the G Protein-Coupled Receptor 35” (ACS Med Chem Lett, 2023).

Experiment [1] concerns the target T1, G-protein coupled receptor 35 (Homo sapiens, UniProt Q9HC97). The experiment is described as follows: Agonist activity at GPR-35 in human HT-29 cells by DMR assay. Format: cell-based. In outline:
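Label-free DMR was recorded in HT-29 cells endogenously expressing GPR35 across a range of probe concentrations. EC50 was taken from concentration–response curves. Values are mean ± SD of two independent measurements, each with four replicates.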

In experiment [2] the target is T1, G-protein coupled receptor 35. The experiment is described as follows: Agonist activity at GPR-35 in human HT-29 cells assessed as desensitization of zaprinast induced DMR response incubated for 1 hr followed by zaprinast stimulation. The class given is cell-based.
Experiment [3] has the same target. The experiment is described as follows: Agonist activity at human GPR-35 over expressed in CHO-K1 cells incubated for 1 hr followed by zaprinast stimulation by DMR assay. Format: cell-based. The conditions noted are these: filed as agonist.
For experiment [4] the target is unchanged. The experiment is described as follows: Binding affinity to Nluc-fused human GPR35 expressed in CHO-K1 cells using furimazine as substrate incubated for 30 mins in presence of zaprinast followed by substrate addition by […] equilibrium binding assay. Format: cell-based. In outline:
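CHO-K1 cells were transfected with human GPR35 carrying an N-terminal nano-luciferase tag. Fluorescent probes were added at varying concentrations for saturation BRET binding. […] Kd was derived from the data. Values are mean ± SD of three independent measurements, each in triplicate.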

For experiment [5] the target is unchanged. The experiment is described as follows: Agonist activity at GPR-35 in human HT-29 cells assessed as DMR response in presence of ML-145.
For experiment [6] the target is unchanged. The experiment is described as follows: Competitive binding affinity to Nluc-fused human GPR35 expressed in CHO-K1 cells assessed as inhibition constant using furimazine as substrate incubated for 30 mins followed by substrate addition by in presence of 10-(4-(2-(4-(4-((2,8-dicarboxy-6-hydroxy-10-methylpyrido[3,2-g]quinolin-4-yl)oxy)butyl)-1H-1,2,3-triazol-1-yl)ethoxy)phenyl)-5,5-difluoro-2,7,9-trimethyl-5H-imidazo[1,2-c]pyrrolo[2,1-f][ …. The class given is cell-based.

Experiment [7] has the same target. The experiment is described as follows: Agonist activity at GPR-35 in human HT-29 cells incubated for 1 hr by DMR assay. Format: cell-based.
Experiment [8] has the same target. The experiment is described as follows: Reversible binding affinity to Nluc-fused human GPR35 expressed in CHO-K1 cells using furimazine as substrate incubated for 10 mins followed by addition of ML145 by kinetic assay. The class given is cell-based. The conditions noted are these: filed as agonist. Put shortly: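 Kinetic BRET binding used CHO-K1 cells expressing NLUC-tagged human GPR35. The BRET emission ratio was followed after adding probe (5 nM). 10 min later, ML-145 (10 μM) was added to dissociate the probe.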

pEC50, pIC50, pKd, pKi: −log10 of the molar value. Active and inactive are the calls of the source. The calls are words filed in the database; no cut-off is given here.

T1 sequence (Q9HC97 whole entry): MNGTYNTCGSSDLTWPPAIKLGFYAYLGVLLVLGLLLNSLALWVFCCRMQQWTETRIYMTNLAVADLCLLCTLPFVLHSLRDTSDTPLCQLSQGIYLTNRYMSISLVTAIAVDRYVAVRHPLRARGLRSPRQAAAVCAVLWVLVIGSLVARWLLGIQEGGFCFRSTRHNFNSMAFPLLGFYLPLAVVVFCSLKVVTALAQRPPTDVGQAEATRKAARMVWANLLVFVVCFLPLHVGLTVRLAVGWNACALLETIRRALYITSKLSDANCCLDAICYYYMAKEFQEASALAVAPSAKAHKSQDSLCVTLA

In the case of `CC1=CC(C)=[N+]2C1=C(c1ccc(OCCn3cc(CCCOc4cc(C(=O)O)nc5c(C)c6nc(C(=O)O)cc(O)c6cc45)nn3)cc1)c1nc(C)cn1[B-]2(F)F`, the pEC50 (usually −log10 of the EC50, conventionally taken in molar units) in experiment [1] was 7.09. Moreover, the pIC50 – broadly, the IC50 on a negative log10 scale, so that one unit is a factor of ten – was 8.02 in experiment [2] and 5.99 in experiment [5]. The result in experiment [3] was Active. In addition, the pKd (as a rule, −log10 of the Kd, conventionally taken in molar units) in experiment [4] is 8.13.
In the case of `O=C(O)c1cc2cc(Br)c(O)c(Br)c2oc1=O`, in experiment [6], the pKi – broadly, −log10 of the Ki, conventionally taken in molar units – was 6.45.
Consider `CC1=CC(C)=[N+]2C1=C(c1ccc(OCCn3cc(CCOCCOc4cc(C(=O)O)nc5c(C)c6nc(C(=O)O)cc(O)c6cc45)nn3)cc1)c1nc(C)cn1[B-]2(F)F`, for which the pEC50 in experiment [1] was 7.23. The pIC50 in experiment [2] is 8.11; in experiment [5], 6.11. Moreover, the outcome in experiment [3] was Active. The pKd in experiment [4] was 7.75.
Turning to `O=c1oc2c([N+](=O)[O-])c(O)c(Br)cc2cc1-c1nnn[nH]1`, the pKi in experiment [6] is 7.29. This compound also gave a pEC50 in experiment [7] of 8.22.
Turning to `CC1=CC(C)=[N+]2C1=C(c1ccc(OCCn3cc(CCCCCOc4cc(C(=O)O)nc5c(C)c6nc(C(=O)O)cc(O)c6cc45)nn3)cc1)c1nc(C)cn1[B-]2(F)F`, in experiment [1], the pEC50 was 7.37. The pIC50 in experiment [2] was 8.25; in experiment [5] it was 6.40. Moreover, the outcome in experiment [3] was Active. Further, the pKd in experiment [4] was 8.08.
With `O=C(O)c1cc(C(=O)O)c2c(n1)C(=O)C(=O)c1cc(C(=O)O)[nH]c1-2` [PYRROLOQUINOLINE QUINONE], the pKi in experiment [6] is 6.48.
Turning to `Cc1c2[nH]c(C(=O)O)cc(=O)c2cc2c(=O)cc(C(=O)O)[nH]c12`, the pKi in experiment [6] was 8.22.
On the same count and under the same terms, the result for `O=C(O)c1cc(=O)c2c(OCC(O)COc3cccc4oc(C(=O)O)cc(=O)c34)cccc2o1` [CROMOLYN] reads 5.53; that for `COC(=O)c1cnn(-c2ccc(F)cc2F)c1/C=N/NC(=S)NC(C)(C)C`, 6.63; that for `COc1ccc(C(=O)Nc2cc(Br)ccc2-c2nnn[nH]2)cc1`, 8.00.
Consider `CC1=CC(C)=[N+]2C1=C(c1ccc(OCCn3cc(CCCCOc4cc(C(=O)O)nc5c(C)c6nc(C(=O)O)cc(O)c6cc45)nn3)cc1)c1nc(C)cn1[B-]2(F)F`, for which, in experiment [1], the pEC50 is 7.31. Besides, the pIC50 in experiment [2] was 8.03; in experiment [5], 6.27. In addition, the outcome in experiment [3] and in experiment [8] was Active. Further, the pKd in experiment [4] was 8.41.
